Experimental data of several laboratories.
Protocols differ between the studies behind these lines.
CDK9 with cyclin T1: Cyclin-dependent kinase 9, with cyclin T1 (CDK9, Homo sapiens, UniProt P50750)
CDK9: Cyclin-dependent kinase 9 (CDK9, Homo sapiens, UniProt P50750)
CDK9 with cyclin K: Cyclin-dependent kinase 9, with cyclin K (CDK9, Homo sapiens, UniProt P50750)

COc1cc(/C=C/C(=O)CC(=O)/C=C/c2ccc(O)c(OC)c2)ccc1O gave an activity vs control of 88% (CDK9 with cyclin T1; enzyme activity; inhibitor; 1 µM).
With CNC(=O)c1cc(Oc2ccc(NC(=O)Nc3ccc(Cl)c(C(F)(F)F)c3)cc2)ccn1 the inhibition was -4% (CDK9 with cyclin T1; enzyme activity; inhibitor; 0.3 µM).
For CCCOc1ccc(OC)c(F)c1C(=O)c1ccc(C(=O)N[C@@H]2CNC[C@H]2NC(=O)c2ccc3[nH]ncc3c2)cc1, the remaining activity was 101% (CDK9 with cyclin T1; enzyme activity; inhibitor; 10 µM).
CCCCNc1ncc2c(-c3ccc(F)cc3)nn(C[C@H]3CC[C@H](N)CC3)c2n1 gave an inhibition of 29.3% (CDK9; target engagement in cells; inhibitor; chemoproteomics; 20 mM).
O=C1CCc2cc(Nc3cc(OC4CCOCC4)c([N+](=O)[O-])cc3Cl)ccc2N1 gave a remaining binding of 97% (CDK9; cell-free assay; competition with immobilised ligand; 1 µM).
With C=CC(=O)Nc1cc(Nc2nccc(Nc3cc(Cl)c(F)cc3C(C)(C)O)n2)c(OC)cc1N1CC[C@@H](N(C)C)C1 the inhibition was 10% (CDK9 with cyclin T1; enzyme activity; inhibitor; 1 µM).
Cc1ccc(NC(=O)c2ccc(CN3CCN(C)CC3)cc2)cc1Nc1nc(-c2cccnc2)cs1 has a remaining signal of 109% (CDK9 with cyclin K; cell-free assay; 0.5 µM).
The remaining binding of CCCOc1ccc([C@H]2[C@H](C(=O)O)[C@@H](c3ccc4c(c3)OCO4)CN2CC(=O)Nc2c(CC)cccc2CC)cc1 is reported as 88% (CDK9; cell-free assay; competition with immobilised ligand; 1 µM).
O=C1Nc2ccc(Cl)cc2C1=Cc1cc(Cl)c(O)c(Cl)c1 has a remaining signal of 95.2% (CDK9 with cyclin T1; cell-free assay; 0.5 µM).
CC(C)(C)c1nc(-c2cccc(NS(=O)(=O)c3c(F)cccc3F)c2F)c(-c2ccnc(N)n2)s1 has a remaining activity of 98% (CDK9 with cyclin K; enzyme activity; inhibitor; radiometric; 1 µM).
For CN1CC(Oc2cnc(C#N)cc2-c2ccn3nc(NC(=O)C4CC4)cc3c2)C1, the inhibition was -15% (CDK9 with cyclin T1; enzyme activity; inhibitor; 1 µM).
With CCC(=O)N[C@@H]1CC[C@H](C(=O)N(C)c2ccc(-c3nc4ccccc4o3)cc2)C1 the remaining binding was 100% (CDK9; cell-free assay; competition with immobilised ligand; 1 µM).
Cc1ccc(Nc2nccc(N(C)c3ccc4c(C)n(C)nc4c3)n2)cc1S(N)(=O)=O gave a remaining activity of 92.7% (CDK9 with cyclin K; enzyme activity; inhibitor; 0.5 µM).
For CN(C)C1CCN(CC#Cc2nn(C3CCCC3)c3nc(NCc4ccccc4)ncc23)C1 (stereo not shown), the inhibition was 1% (CDK9 with cyclin T1; enzyme activity; inhibitor; FRET; 1 µM).
With CCCCN(CCCC)C(=O)CN1C[C@@H](c2cc(OC)c3c(c2)OCO3)[C@H](C(=O)O)[C@H]1CC(C)(C)CCC the remaining binding was 100% (CDK9; cell-free assay; competition with immobilised ligand; 1 µM).
Cc1cc(NC(=O)c2cccc3cc(-c4cccc5[nH]nc(N)c45)ccc23)ccc1F gave an activity vs control of 106% (CDK9 with cyclin T1; enzyme activity; inhibitor; 0.1 µM).
CCN(CC)CCNC(=O)c1c(C)[nH]c(/C=C2\C(=O)Nc3ccc(F)cc32)c1C has an inhibition of -7% (CDK9 with cyclin T1; enzyme activity; inhibitor; 0.3 µM).
For N#CCCc1ccc2c(c1)-c1[nH]c3ccc([N+](=O)[O-])cc3c1CC(=O)N2, the remaining signal was 28.6% (CDK9 with cyclin T1; cell-free assay; 0.5 µM).
With CC(C)(C)c1nc2c(s1)c1nc(N)ncc1c1ccc(NS(=O)(=O)c3c(F)cccc3F)c(F)c12 the remaining activity was 102% (CDK9 with cyclin T1; enzyme activity; inhibitor; radiometric; 1 µM).
With CS(=O)(=O)CCNCc1ccc(-c2ccc3ncnc(Nc4ccc(OCc5cccc(F)c5)c(Cl)c4)c3c2)o1 the remaining signal was 103% (CDK9 with cyclin K; cell-free assay; 0.5 µM).
With COc1cccc2c(NCc3ccccc3)nc(-n3c(N)nc4ccccc43)nc12 the inhibition was -14.5% (CDK9; target engagement in cells; inhibitor; chemoproteomics; 20 mM).
Cc1ccc(C(=O)NCc2ccsc2)cc1C#Cc1cn(C(C)C)c2ncnc(N)c12 has an activity vs control of 93% (CDK9 with cyclin T1; enzyme activity; inhibitor; 1 µM).
With CS(=O)(=O)Nc1cccc(-c2csc(NC(=O)CSc3nc4nccnc4c(=O)n3CCc3ccccc3)n2)c1 the inhibition was -1% (CDK9 with cyclin K; enzyme activity; inhibitor; 10 µM).
CC(=O)N1CCC(c2ccc(C(=O)NC(=N)N)cc2C(F)(F)F)CC1 gave a remaining binding of 100% (CDK9; cell-free assay; competition with immobilised ligand; 1 µM).
COc1cc(-c2cc(-c3ccc(N4CCNCC4)cc3)cnc2C)cc(OC)c1OC gave an inhibition of 3% (CDK9 with cyclin T1; enzyme activity; inhibitor; 1 µM).
CCc1ccccc1C(=O)Nc1n[nH]c2c(C)c(F)c(C3C(C#N)=C(C)N(C)C(C)=C3C#N)cc12 gave a remaining binding of 94% (CDK9; cell-free assay; competition with immobilised ligand; 1 µM).
For Cn1cncc1C1=CN(c2ncnc3[nH]cnc23)CCS1, the inhibition was 12.4% (CDK9; enzyme activity; inhibitor; radiometric; 50 nM).
The remaining binding of Cc1cc(-n2nc(Cc3cc(F)cc(C(F)(F)F)c3)nc2C)ccc1C(N)=O is reported as 100% (CDK9; cell-free assay; competition with immobilised ligand; 1 µM).
For O=C1NC(=O)c2cc(Nc3ccc(F)cc3)c(Nc3ccc(F)cc3)cc21, the remaining signal was 90.8% (CDK9 with cyclin K; cell-free assay; 0.5 µM).
The remaining binding of Cc1nc(C2CCN(C(=O)c3ccc(OC(F)(F)F)cc3N)CC2)c2ncc(N3CCN(C)CC3)cc2n1 is reported as 79% (CDK9; cell-free assay; competition with immobilised ligand; 1 µM).
For Cc1ccc(-n2nc(C(C)(C)C)cc2NC(=O)Nc2ccc(OCCN3CCOCC3)c3ccccc23)cc1, the inhibition was -17% (CDK9 with cyclin T1; enzyme activity; inhibitor; 10 µM).
